# Results published in PubChem BioAssay.
# Active and inactive are the calls of the source.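 The calls were made as follows, unless noted: active = inhibition above 20% together with a positive visual image hit; inconclusive = visual image hit but inhibition not above 20%; inactive = no visual image hit.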
# Assays:
# [1] = inhibitors of TNFa-induced NFkB p65 translocation, primary screen, imaging, HUVEC, MLSMR starter and 10KST1 sets (AID 438); conditions: HUVEC TNFa-induced p65 nuclear translocation; cell count: measured here: nuclei count (cytotoxicity indicator), at 2.08 µM; inhibition: at 2 µM, stronger effect = higher value, 0% TNFa-plus-vehicle, 100% no-TNFa wells;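 also: compound added about 3h40 before a 20 min TNFalpha stimulation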;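 as to inhibition: signal is the nuclear over cytoplasmic p65 intensity ratio per well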
# [2] = reduction of polyQ htt aggregates in cells – imaging, exon1htt(103Q)mCFP cells, high-content imaging, primary screen (AID 483;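 active = visual image review flags a hit and inhibition of aggregation exceeds 20%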;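 also: compound exposure lasted 3 days before fixation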;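 as to nuclei count: percent of the per-plate median nuclei count of sample wells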); conditions: exon1htt(103Q)mCFP cell line, aggregate imaging, at 2 µM; inhibition of aggregation: stronger effect = higher value; nuclei count: measured here: cell count, toxicity
# [3] = endothelial E-selectin expression blockers – imaging, HUVEC, immunofluorescence, MLSMR starter and 10KST1 sets, primary screen (AID 487;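 active = visually confirmed hit in the image check and inhibition above 20%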;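 as to inhibition: signal is fraction of cell area covered by stained E-selectin grains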;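 as to nuclei count: 100% = median nuclei count of all wells on the same plate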); conditions: HUVEC TNFalpha-induced E-selectin immunofluorescence imaging, at 2 µM; inhibition: stronger effect = higher value; nuclei count: measured here: cell number, toxicity
# [4] = target: Voltage-gated potassium channel subunit beta-2 (Rattus norvegicus) (UniProt P62483); assay: inhibitors of rat Kvbeta2 reductase activity – biochemical, NADPH fluorescence, primary screen (AID 622;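 active = fluorescence slope higher than the sample average by over 3 SD, cut at about -0.22 in these data, passing the limit was not always enough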;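 also: slope of raw intensity against log time taken from 70 to 1610 s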); conditions: recombinant KvBeta, 4-cyanobenzaldehyde reduction, at 10 µM, stronger effect = higher value
# [5] = target: Voltage-gated potassium channel subunit beta-2 (Rattus norvegicus) (UniProt P62483); assay: enhancers of rat Kvbeta2 NADPH turnover – biochemical, NADPH fluorescence, primary screen (AID 623;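 active = NADPH fluorescence slope more negative than the mean of all samples by about 3 SD, 99.7% confidence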;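 also: fluorescence intensity change per second fitted from 20 to 320 s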); conditions: Recombinant KvBeta, NADPH fluorescence decrease slope, 10 min; at 10 µM; stronger effect = lower value
# [6] = target: Muscarinic acetylcholine receptor M4 (Homo sapiens) (UniProt P08173); assay: M4-linked GIRK flux change, two-sided – cell-based, HEK293 M4/GIRK, thallium flux, BTC-AM, M4 allosteric agonist project, primary screen (AID 625;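 active = fluorescence slope after compound addition differing from the mean of all tested samples at 99.7% confidence, mostly higher but some lower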;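 also: thallium influx through GIRK channels coupled to M4 in HEK293 cells with BTC-AM dye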); conditions: at 10 µM, actives lie on both sides
# Procedure, shortened: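 System: HEK293 cells with M4 receptor and GIRK channels | Incubation: Cells overnight at 37 °C, BTC-AM loading 1 h, reads 2 min total | Technique: Kinetic BTC-AM fluorescence sampled at 1 Hz, 10 s pre-addition baseline | Measure: Post-addition slope, 15–24 s, of baseline-normalized fluorescence | Control set: Carbachol positive, DMSO negative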
# [7] = blockers of RIG-like receptor reporter activation – cell-based, Sendai virus stimulus, luciferase, 10K MLSCN set, TLR/RLR signaling modifier project, primary screen (AID 602276;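 active = inhibition at or above 50% at 10 µM; inactive = inhibition below 50%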;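 also: firefly luciferase from ISG56 promoter only with Renilla not read in this screen; 0% = Sendai virus plus DMSO and 100% = medium plus DMSO without virus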); conditions: HEK293 RL24 IRF3 luciferase reporter, at 10 µM, stronger effect = higher value
# [8] = TLR3 IRF3 reporter activation blockers – cell-based, poly I:C stimulus, luciferase, 10K MLSCN set, primary screen (AID 602277;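 active = inhibition of the reporter signal at or above 50%; inactive = inhibition below 50%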); conditions: HEK293-TLR3 RL24 IRF3 luciferase reporter, at 10 µM, stronger effect = higher value
# Voltage-gated potassium channel subunit beta-2 (Rattus norvegicus), sequence (P62483 whole entry, looked up): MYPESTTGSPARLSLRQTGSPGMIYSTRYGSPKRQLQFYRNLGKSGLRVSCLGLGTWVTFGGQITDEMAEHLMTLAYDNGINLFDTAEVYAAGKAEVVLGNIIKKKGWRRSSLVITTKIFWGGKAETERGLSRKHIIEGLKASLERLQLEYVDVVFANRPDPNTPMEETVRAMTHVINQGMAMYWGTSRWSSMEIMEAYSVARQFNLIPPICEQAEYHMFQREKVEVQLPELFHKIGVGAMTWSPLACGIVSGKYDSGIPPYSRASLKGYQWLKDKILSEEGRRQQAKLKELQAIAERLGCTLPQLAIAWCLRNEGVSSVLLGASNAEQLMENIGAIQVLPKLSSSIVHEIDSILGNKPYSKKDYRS
# Muscarinic acetylcholine receptor M4 (Homo sapiens), sequence (P08173 whole entry, looked up): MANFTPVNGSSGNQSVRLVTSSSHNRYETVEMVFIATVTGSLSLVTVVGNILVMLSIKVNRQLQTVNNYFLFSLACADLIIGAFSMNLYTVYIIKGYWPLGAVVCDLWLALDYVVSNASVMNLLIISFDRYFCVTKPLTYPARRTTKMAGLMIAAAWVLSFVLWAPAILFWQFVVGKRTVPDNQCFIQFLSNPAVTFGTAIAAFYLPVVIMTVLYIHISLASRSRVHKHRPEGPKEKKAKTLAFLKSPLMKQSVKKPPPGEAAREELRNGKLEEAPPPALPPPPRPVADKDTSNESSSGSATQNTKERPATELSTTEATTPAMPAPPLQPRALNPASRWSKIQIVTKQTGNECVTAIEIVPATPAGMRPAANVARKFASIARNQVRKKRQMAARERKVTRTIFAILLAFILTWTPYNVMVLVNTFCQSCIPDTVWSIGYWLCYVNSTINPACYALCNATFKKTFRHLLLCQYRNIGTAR
SMILES,cell count [1],inhibition [1],inhibition of aggregation [2],nuclei count [2],inhibition [3],nuclei count [3],fluorescence slope [4],NADPH fluorescence slope [5],fluorescence slope [6],inhibition [7],inhibition [8]
COc1ccc(Nc2nc(OC)nc(N3CCN(c4ccc(OC)cc4)CC3)n2)cc1,646,-0.5% (inactive),-13.1% (inactive),93.5%,-14.1% (inactive),100%,-0.555 (inactive),-3.4e-05 (inactive),0.00593 (inactive),14% (inactive),-11.1% (inactive)
COc1ccc(CC(=O)Nc2ccc(-c3nnc(-c4ccc(C)cc4)o3)cc2)cc1,411,0.5% (inactive),-17.7% (inactive),102%,-101% (inactive),109%,-0.454 (inactive),-9.3e-06 (inactive),0.0071 (inactive),8.75% (inactive),18.4% (inactive)
Nc1nnc(-c2cc3ccccc3oc2=O)s1,723,-6.8% (inactive),2.5% (inactive),94%,-72.3% (inactive),123%,-0.0269 (inactive),-7.7e-06 (inactive),0.0038 (inactive),-3.81% (inactive),-27.9% (inactive)
C/C(N)=C(/C#N)C(=O)COC(=O)COc1ccc(Cl)cc1,500,4.3% (inactive),11.4% (inactive),97.4%,-5.5% (inactive),105%,-0.414 (inactive),9.1e-05 (inactive),0.00641 (inactive),18.1% (inactive),23.1% (inactive)
Cc1ccc(OC(=O)NC2CCS(=O)(=O)C2)cc1C (centres undefined),395,-0.3% (inactive),-6.1% (inactive),98.6%,-107% (inactive),116%,-0.617 (inactive),-2.5e-07 (inactive),0.00398 (inactive),12.7% (inactive),17.3% (inactive)
Cc1c(=O)n(OCc2ccccn2)c2ccccc2[n+]1[O-],208,-18.3% (inactive),27.8% (inactive),112%,14.4% (inactive),89.2%,-0.412 (inactive),-1.8e-05 (inactive),0.00625 (inactive),11.7% (inactive),16.8% (inactive)
CCOC(=O)c1c(C)[nH]c(C=Nc2ccccc2)c1O,666,4.3% (inactive),12.6% (inactive),88.7%,-28.4% (inactive),103%,-0.598 (inactive),5.5e-06 (inactive),0.00349 (inactive),-11% (inactive),-41.4% (inactive)
Cc1ccc(-n2c(Cc3cccn3C)nnc2SCC(=O)NCc2ccc3c(c2)OCO3)cc1,567,-12.9% (inactive),-10.3% (inactive),103%,-53.4% (inactive),82.3%,-0.419 (inactive),2.3e-05 (inactive),0.00714 (inactive),18.7% (inactive),26.7% (inactive)
COc1cc(CNc2ccc(N3CCOCC3)c(C(=O)O)c2)ccc1OCC(N)=O,362,-2.2% (inactive),-15.5% (inactive),99.3%,26.6% (inactive),98.6%,-0.343 (inactive),0.000117 (inactive),0.00665 (inactive),5.32% (inactive),9.86% (inactive)
Oc1ccccc1C1=Nc2nc3ccccc3n2C(c2ccccc2)C1 (centres undefined),579,6.8% (inactive),3.6% (inactive),107%,-49.5% (inactive),102%,-0.539 (inactive),-7.3e-05 (inactive),0.00255 (inactive),-38.4% (inactive),-68.7% (inactive)
CC(c1ccco1)N(C(=O)COc1ccc(Cl)cc1Cl)c1ccccn1 (centres undefined),720,2.4% (inactive),-4.8% (inactive),96%,-108% (inactive),119%,-0.466 (inactive),-6.4e-05 (inactive),0.00469 (inactive),2.26% (inactive),-73.7% (inactive)
O=C(Nc1cccc(NC(=O)c2cccnc2)c1)c1cccnc1,515,-3.3% (inactive),-15.9% (inactive),96.4%,2.1% (inactive),103%,-0.271 (inactive),-1.6e-05 (inactive),0.0055 (inactive),15.2% (inactive),11% (inactive)
CC(C)[C@H](NC(=O)[C@@H]1CSCN1C(=O)OC(C)(C)C)C(=O)NCC1CCC(C(=O)O)CC1 (some centres undefined),341,8.6% (inactive),11.9% (inactive),92.5%,17.3% (inactive),84.4%,-0.579 (inactive),1.8e-05 (inactive),0.00513 (inactive),25.1% (inactive),22.7% (inactive)
Cc1ccc(NC(=O)CNc2cccc(C)c2C)c(C)c1,505,2.5% (inactive),-48.7% (inactive),12.5%,-54.3% (inactive),107%,-0.517 (inactive),-7.1e-05 (inactive),0.00498 (inactive),5.56% (inactive),-4.35% (inactive)
